Measured values from ChEMBL document CHEMBL4732178, “Dioxotriazine derivatives as a new class of P2X receptor antagonists: Identification of a lead and initial SAR studies” (Bioorg Med Chem Lett, 2021).

Columns and labels:
[1] = Clearance in rat at 1 mg/kg, iv or 3 mg/kg, po; format: ADME, organism-based; conditions: in vivo
[2] = Oral bioavailability in rat at 3 mg/kg; format: ADME, organism-based; conditions: in vivo
[3] = Cmax in rat at 3 mg/kg, po; format: ADME, organism-based; set-up: route oral, dose 3 mg/kg; conditions: in vivo
[4] = AUC in rat at 3 mg/kg, po; format: ADME, organism-based; set-up: dose 3 mg/kg; conditions: in vivo
[5] = Half life in rat at 1 mg/kg, iv or 3 mg/kg, po; format: ADME, organism-based; conditions: in vivo
[6] = Clearance in rat at 0.5 mg/kg, iv or 1 mg/kg, po; format: ADME, organism-based; conditions: in vivo
[7] = Oral bioavailability in rat or 1 mg/kg; format: ADME, organism-based; conditions: in vivo
[8] = Half life in rat at 0.5 mg/kg, iv or 1 mg/kg, po; format: ADME, organism-based; conditions: in vivo
[9] = Microsomal stability in rat liver microsomes assessed as parent compound remaining incubated for 30 mins in presence or absence of NADPH generating system; format: ADME, Microsome; conditions: read-out: Stabilty
Summary of the method: (§1)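 Compound incubated 30 min at 37 °C with human or rat liver microsomes (0.5 mg protein/mL), with or without NADPH-generating system; percent parent remaining reported.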

[10] = Microsomal stability in human liver microsomes assessed as parent compound remaining incubated for 30 mins in presence or absence of NADPH generating system; format: ADME, Microsome; conditions: read-out: Stabilty; summary of the method: as §1

remaining at 0.5 h [9] [%] | remaining at 0.5 h [10] [%] | Compound | also measured
 |  | COc1cc(C(C)C)c(Oc2cnc(NC(CO)CO)nc2N)cc1I | clearance [1]: 42 mL/min/kg; bioavailability [2]: 30.3%; Cmax [3]: 118 ng/mL; AUC [4]: 369 ng·h/mL; half-life [5]: 1.1 h
 |  | CC(C)Oc1ccc(Nc2nc(=O)c(CC(=O)O)cn2Cc2ccc(Cl)cc2)cc1Cl | clearance [6]: 8.3 mL/min/kg; bioavailability [7]: 79.9%; half-life [8]: 1.8 h
 |  | CC(C)Oc1ccc(Nc2cc(=O)n(CCC(=O)O)c(=O)n2Cc2ccc(Cl)cc2)cc1Cl | clearance [6]: 2.1 mL/min/kg; bioavailability [7]: 61.5%; half-life [8]: 2.2 h
2 | 0 | CC(=O)n1c(=O)nc(Nc2ccc(OC(C)C)c(F)c2)n(Cc2ccc(Cl)cc2)c1=O | 
1 | 45 | CC(=O)NCCn1c(=O)nc(Nc2ccc(OC(C)C)c(F)c2)n(Cc2ccc(Cl)cc2)c1=O | 
49 | 36 | CC(C)Oc1ccc(Nc2nc(=O)n(C(C)C)c(=O)n2Cc2ccc(Cl)cc2)cc1F | 
54 | 78 | CC(C)Oc1ccc(Nc2nc(=O)[nH]c(=O)n2Cc2ccc(Cl)cc2)cc1F | 
 |  | CC(C)Oc1ccc(Nc2nc(=O)n(C(C)C)c(=O)n2Cc2ccc(Cl)cc2)cc1 | clearance [6]: 23.9 mL/min/kg; bioavailability [7]: 25.2%
42 | 86 | CCn1c(=O)nc(Nc2ccc(OC(C)C)c(F)c2)n(Cc2ccc(Cl)cc2)c1=O | 
41 | 68 | CC(C)Oc1ccc(Nc2nc(=O)n(CC#N)c(=O)n2Cc2ccc(Cl)cc2)cc1F | 
35 | 36 | CCCn1c(=O)nc(Nc2ccc(OC(C)C)c(F)c2)n(Cc2ccc(Cl)cc2)c1=O | 
61 | 94 | CC(C)Oc1ccc(Nc2nc(=O)n(CCC(N)=O)c(=O)n2Cc2ccc(Cl)cc2)cc1F | 
29 | 82 | CC(C)Oc1ccc(Nc2nc(=O)n(CCCO)c(=O)n2Cc2ccc(Cl)cc2)cc1F | 
36 | 59 | CC(C)Oc1ccc(Nc2nc(=O)n(CCCCO)c(=O)n2Cc2ccc(Cl)cc2)cc1F | 
 |  | CC(C)Oc1ccc(/N=c2\[nH]c(=O)n(CC(=O)O)c(=O)n2Cc2ccc(Cl)cc2)cc1Cl | clearance [6]: 1.7 mL/min/kg; bioavailability [7]: 71.2%; half-life [8]: 2.1 h
60 | 92 | CC(C)Oc1ccc(Nc2nc(=O)n(CCO)c(=O)n2Cc2ccc(Cl)cc2)cc1F | 
99 | 92 | CC(C)Oc1ccc(Nc2nc(=O)n(CCC(=O)O)c(=O)n2Cc2ccc(Cl)cc2)cc1F | 
103 | 106 | CC(C)Oc1ccc(Nc2nc(=O)n(CCCC(=O)O)c(=O)n2Cc2ccc(Cl)cc2)cc1F | 
30 | 86 | CNC(=O)CCn1c(=O)nc(Nc2ccc(OC(C)C)c(F)c2)n(Cc2ccc(Cl)cc2)c1=O | 
15 | 47 | CC(=O)NCCCn1c(=O)nc(Nc2ccc(OC(C)C)c(F)c2)n(Cc2ccc(Cl)cc2)c1=O | 
 |  | CC(C)Oc1ccc(Nc2nc(=O)n(CCC(=O)O)c(=O)n2Cc2ccc(Cl)cc2)cc1Cl | clearance [6]: 0.5 mL/min/kg; bioavailability [7]: 43.2%; half-life [8]: 6 h
 |  | CC(C)Oc1ccc(Nc2nc(=O)n(CC(C)(C)C(=O)O)c(=O)n2Cc2ccc(Cl)cc2)cc1F | clearance [1]: 3 mL/min/kg; bioavailability [2]: 47.3%; Cmax [3]: 1260 ng/mL; AUC [4]: 6990 ng·h/mL; half-life [5]: 9.6 h
1 | 21 | CC(C)Oc1ccc(Nc2nc(=O)n(Cc3ccccc3)c(=O)n2Cc2ccc(Cl)cc2)cc1F | 
30 | 59 | CC(C)Oc1ccc(Nc2nc(=O)n(CCC#N)c(=O)n2Cc2ccc(Cl)cc2)cc1F | 
 |  | Cc1ccc(Cn2c(Nc3ccc(OC(C)C)c(Cl)c3)nc(=O)n(CCC(=O)O)c2=O)cc1 | clearance [1]: 2.7 mL/min/kg; bioavailability [2]: 71.8%; AUC [4]: 14300 ng·h/mL; half-life [5]: 1.6 h
97 | 99 | CC(C)Oc1ccc(Nc2nc(=O)n(CC(=O)O)c(=O)n2Cc2ccc(Cl)cc2)cc1F | 
